Tests used:
Estrogen receptor = Estrogen receptor (Homo sapiens, UniProt Q92731+P03372); experiment: Antagonistic activity was determined in Human estrogen receptor(hER) of CV-1 cells in cotransfection assay.; assay type: functional, cell-based
[1] = biological target: T1, Mineralocorticoid receptor (Homo sapiens, UniProt P08235); experiment: Antagonistic activity was determined in Human mineralocorticoid receptor(hMR) of CV-1 cells in cotransfection assay.; assay type: functional, cell-based
T1 sequence (P08235 whole entry): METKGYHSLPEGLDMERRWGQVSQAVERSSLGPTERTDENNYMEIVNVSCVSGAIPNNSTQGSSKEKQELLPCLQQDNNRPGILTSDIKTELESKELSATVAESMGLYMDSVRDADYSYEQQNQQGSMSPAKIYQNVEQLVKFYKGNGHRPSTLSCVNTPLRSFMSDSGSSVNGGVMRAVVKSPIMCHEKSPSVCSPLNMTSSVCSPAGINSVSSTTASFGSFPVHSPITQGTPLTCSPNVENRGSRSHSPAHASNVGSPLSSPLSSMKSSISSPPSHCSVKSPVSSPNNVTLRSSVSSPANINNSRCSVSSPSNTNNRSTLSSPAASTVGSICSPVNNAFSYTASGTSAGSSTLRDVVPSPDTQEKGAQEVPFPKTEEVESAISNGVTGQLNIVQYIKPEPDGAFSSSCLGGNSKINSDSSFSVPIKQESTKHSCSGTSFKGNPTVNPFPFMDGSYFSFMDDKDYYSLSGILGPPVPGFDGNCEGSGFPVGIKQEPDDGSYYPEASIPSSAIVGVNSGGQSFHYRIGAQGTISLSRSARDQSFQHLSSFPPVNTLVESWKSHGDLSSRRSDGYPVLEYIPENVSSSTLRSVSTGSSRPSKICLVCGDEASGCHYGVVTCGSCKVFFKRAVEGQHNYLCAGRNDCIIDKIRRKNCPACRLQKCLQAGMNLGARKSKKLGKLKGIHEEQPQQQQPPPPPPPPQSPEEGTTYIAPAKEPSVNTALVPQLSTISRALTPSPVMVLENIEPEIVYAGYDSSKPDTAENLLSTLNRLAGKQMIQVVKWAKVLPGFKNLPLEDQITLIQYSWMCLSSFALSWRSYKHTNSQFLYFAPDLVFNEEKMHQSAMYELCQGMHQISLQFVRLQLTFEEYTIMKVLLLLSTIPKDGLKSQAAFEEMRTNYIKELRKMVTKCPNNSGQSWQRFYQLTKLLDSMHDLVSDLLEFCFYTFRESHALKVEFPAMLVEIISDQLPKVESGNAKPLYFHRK

[2] = biological target: T2, Progesterone receptor (Homo sapiens) (UniProt P06401); experiment: Agonist efficacy for human progesterone receptor (hPR) was compared to that of progesterone (100%); assay type: functional
T2 sequence (whole entry): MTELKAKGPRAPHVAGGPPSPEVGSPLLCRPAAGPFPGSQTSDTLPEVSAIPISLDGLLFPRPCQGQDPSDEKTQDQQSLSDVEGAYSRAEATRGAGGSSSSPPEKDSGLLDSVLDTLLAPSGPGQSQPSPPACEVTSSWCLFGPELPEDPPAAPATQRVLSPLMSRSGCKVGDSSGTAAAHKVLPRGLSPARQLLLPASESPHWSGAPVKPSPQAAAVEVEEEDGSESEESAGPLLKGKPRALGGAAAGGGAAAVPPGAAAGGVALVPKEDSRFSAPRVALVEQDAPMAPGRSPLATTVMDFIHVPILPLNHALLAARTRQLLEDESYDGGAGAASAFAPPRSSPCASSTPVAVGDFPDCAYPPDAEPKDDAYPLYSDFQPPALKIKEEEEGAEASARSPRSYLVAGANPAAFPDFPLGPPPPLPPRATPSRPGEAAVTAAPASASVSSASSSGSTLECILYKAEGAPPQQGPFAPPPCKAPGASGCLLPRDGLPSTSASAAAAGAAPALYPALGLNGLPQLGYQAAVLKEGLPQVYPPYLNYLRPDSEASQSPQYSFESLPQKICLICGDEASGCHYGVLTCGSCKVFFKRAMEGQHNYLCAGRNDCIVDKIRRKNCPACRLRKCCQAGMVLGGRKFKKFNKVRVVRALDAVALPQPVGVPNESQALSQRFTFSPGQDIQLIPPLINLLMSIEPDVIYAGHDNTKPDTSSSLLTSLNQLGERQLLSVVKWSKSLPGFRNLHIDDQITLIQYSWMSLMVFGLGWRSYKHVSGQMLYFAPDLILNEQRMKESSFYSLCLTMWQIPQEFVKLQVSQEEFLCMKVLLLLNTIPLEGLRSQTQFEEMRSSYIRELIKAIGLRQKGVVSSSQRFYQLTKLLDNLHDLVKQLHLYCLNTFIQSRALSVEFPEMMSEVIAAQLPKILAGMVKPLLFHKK
Procedure, shortened: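 Cotransfection assay in CV-1 cells transiently transfected by calcium phosphate coprecipitation with hPR plasmid, MTV-LUC reporter, pRS-β-Gal and filler DNA. Full dose–response curves from 10^-12 to 10^-5 M were run. […] Values are the mean of at least three experiments with triplicate determinations, or of two experiments, or a single experiment.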

Androgen receptor = biological target: T3, Androgen receptor (Homo sapiens, UniProt P10275)
T3 sequence (P10275 whole entry): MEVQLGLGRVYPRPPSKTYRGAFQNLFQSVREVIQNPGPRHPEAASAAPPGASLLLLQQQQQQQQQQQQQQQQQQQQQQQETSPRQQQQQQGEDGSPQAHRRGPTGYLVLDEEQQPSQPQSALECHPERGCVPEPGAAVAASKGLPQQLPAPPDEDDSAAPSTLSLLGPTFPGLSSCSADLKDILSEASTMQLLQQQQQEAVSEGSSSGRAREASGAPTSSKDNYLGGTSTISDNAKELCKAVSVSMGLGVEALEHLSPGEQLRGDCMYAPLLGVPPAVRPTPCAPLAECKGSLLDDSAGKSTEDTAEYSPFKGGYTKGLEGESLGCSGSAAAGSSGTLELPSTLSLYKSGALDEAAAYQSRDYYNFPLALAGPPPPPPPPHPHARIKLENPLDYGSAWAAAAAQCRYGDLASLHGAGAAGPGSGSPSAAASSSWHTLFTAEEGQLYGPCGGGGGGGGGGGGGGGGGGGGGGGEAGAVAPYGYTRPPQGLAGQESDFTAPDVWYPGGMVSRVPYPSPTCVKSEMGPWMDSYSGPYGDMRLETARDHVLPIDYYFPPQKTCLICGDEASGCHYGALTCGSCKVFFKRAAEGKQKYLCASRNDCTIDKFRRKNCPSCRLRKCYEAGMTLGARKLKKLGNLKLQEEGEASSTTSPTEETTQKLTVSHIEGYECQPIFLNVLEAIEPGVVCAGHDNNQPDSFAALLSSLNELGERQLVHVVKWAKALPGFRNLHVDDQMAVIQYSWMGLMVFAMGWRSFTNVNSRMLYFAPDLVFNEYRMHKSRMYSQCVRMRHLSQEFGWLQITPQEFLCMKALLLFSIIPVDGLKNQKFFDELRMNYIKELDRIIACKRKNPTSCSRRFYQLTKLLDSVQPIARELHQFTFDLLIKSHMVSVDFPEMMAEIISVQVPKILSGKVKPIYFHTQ

Structure (SMILES) | IC50 (Estrogen receptor) | IC50 [1] | Efficacy [2] | Ki (Androgen receptor)
CC1=CC(C)(C)Nc2ccc3c(c21)C(c1cc(Cl)cc(Cl)c1)Oc1ccccc1-3 (configuration not stated) | > 10000 nM | > 10000 nM | 57% | 2580 nM
CC1=CC(C)(C)Nc2ccc3c(c21)C(c1ccc(Br)cc1)Oc1ccccc1-3 (configuration not stated) | > 10000 nM | 977 nM | 59% | > 10000 nM
CC1=CC(C)(C)Nc2ccc3c(c21)C(c1ccc(C)c(F)c1)Oc1ccccc1-3 (configuration not stated) | 1449 nM | 1000 nM | 83% | 1580 nM
CC1=CC(C)(C)Nc2ccc3c(c21)C(c1cccc(C(F)(F)F)c1)Oc1ccccc1-3 (configuration not stated) | 1537 nM | 2220 nM | 96% | 795 nM
CC1=CC(C)(C)Nc2ccc3c(c21)C(c1cc(C)cc(Br)c1)Oc1ccccc1-3 (configuration not stated) | 1037 nM | > 10000 nM | 65% | 3500 nM
CC1=CC(C)(C)Nc2ccc3c(c21)C(c1ccc(Cl)c(F)c1)Oc1ccccc1-3 (configuration not stated) | 1449 nM | 1360 nM | 59% | 1460 nM
CC1=CC(C)(C)Nc2ccc3c(c21)C(c1ccc(Cl)cc1)Oc1ccccc1-3 (configuration not stated) | 1803 nM | 1520 nM |  | 2680 nM
CC1=CC(C)(C)Nc2ccc3c(c21)C(c1ccc(Cl)c(C)c1)Oc1ccccc1-3 (configuration not stated) | 1220 nM | 2030 nM | 68% | 1860 nM
CC1=CC(C)(C)Nc2ccc3c(c21)C(c1ccc(Cl)c(Cl)c1)Oc1ccccc1-3 (configuration not stated) | 2632 nM | 1060 nM | 66% | 5830 nM
CC1=CC(C)(C)Nc2ccc3c(c21)C(c1cccc(Cl)c1)Oc1ccccc1-3 (configuration not stated) | 1480 nM | 748 nM | 76% | 1530 nM
CC1=CC(C)(C)Nc2ccc3c(c21)C(c1cccc(Br)c1)Oc1ccccc1-3 (configuration not stated) | 1095 nM | 1070 nM | 77% | 2140 nM
CC1=CC(C)(C)Nc2ccc3c(c21)C(c1ccc(C)cc1)Oc1ccccc1-3 (configuration not stated) | 2395 nM | 1590 nM | 59% | 2330 nM

Reference: ChEMBL document CHEMBL1131454 (J Med Chem, 1998)
